Reference: ChEMBL document CHEMBL1135827, “Enhancement of nucleoside cytotoxicity through nucleotide prodrugs” (J Med Chem, 2002)

T1: DNA polymerase alpha catalytic subunit (Homo sapiens, UniProt P09884)
T1 sequence (P09884 whole entry): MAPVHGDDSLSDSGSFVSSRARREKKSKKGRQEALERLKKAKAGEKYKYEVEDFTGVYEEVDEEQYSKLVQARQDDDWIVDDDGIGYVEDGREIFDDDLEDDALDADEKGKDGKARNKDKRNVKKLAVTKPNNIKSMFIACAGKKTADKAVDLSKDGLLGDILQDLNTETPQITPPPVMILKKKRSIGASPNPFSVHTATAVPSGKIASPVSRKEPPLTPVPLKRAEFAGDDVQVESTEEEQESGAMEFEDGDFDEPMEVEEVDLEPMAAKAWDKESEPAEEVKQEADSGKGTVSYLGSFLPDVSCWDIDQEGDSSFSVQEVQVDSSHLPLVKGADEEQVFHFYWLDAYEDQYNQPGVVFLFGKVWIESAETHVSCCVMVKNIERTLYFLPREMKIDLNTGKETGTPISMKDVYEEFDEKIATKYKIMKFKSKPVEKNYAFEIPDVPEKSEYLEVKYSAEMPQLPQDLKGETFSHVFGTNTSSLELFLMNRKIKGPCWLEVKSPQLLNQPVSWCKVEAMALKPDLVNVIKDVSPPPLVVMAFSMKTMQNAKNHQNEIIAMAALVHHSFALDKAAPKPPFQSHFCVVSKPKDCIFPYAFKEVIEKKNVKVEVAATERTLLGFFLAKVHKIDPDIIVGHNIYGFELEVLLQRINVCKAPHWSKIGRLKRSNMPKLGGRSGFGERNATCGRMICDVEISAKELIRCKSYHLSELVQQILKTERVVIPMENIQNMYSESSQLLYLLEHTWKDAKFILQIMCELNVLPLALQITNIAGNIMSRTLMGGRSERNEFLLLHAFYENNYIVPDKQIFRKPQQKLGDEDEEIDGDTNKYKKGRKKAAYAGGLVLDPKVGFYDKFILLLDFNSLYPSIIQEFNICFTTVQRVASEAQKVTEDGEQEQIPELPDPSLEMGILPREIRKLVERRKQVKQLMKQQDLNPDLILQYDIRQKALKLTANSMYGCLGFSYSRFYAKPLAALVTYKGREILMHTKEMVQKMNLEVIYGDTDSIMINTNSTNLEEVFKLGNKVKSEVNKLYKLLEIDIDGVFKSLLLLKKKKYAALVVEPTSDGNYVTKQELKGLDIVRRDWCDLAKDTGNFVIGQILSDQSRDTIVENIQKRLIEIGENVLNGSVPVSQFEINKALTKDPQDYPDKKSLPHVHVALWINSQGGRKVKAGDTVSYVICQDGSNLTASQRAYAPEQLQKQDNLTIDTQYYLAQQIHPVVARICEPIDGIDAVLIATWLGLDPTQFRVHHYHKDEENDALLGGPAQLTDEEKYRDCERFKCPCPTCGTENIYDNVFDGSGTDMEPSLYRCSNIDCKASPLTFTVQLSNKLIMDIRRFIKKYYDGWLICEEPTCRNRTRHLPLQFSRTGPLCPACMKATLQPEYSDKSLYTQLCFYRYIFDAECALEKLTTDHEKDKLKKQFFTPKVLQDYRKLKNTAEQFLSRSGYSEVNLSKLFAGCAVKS

B1: DNA polymerase alpha catalytic subunit (Homo sapiens), P09884 (protein)
chain: T1 sequence (P09884 whole entry)

Key:
CCRF-CEM [1] = test: Percent control of DNA synthesis in CEM cells; format: functional, Homo sapiens
Procedure, shortened: (§1)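 CEM cells (RPMI 1640, 10% FBS) incubated with 29 μM or 35 μM compound (± 10 μM dCF). [3H]thymidine, [3H]uridine or [3H]leucine added 30 min after drug; samples at 1, 2 and 4 h after label. Acid-precipitable radioactivity measured; RNA taken as total acid-precipitable minus alkali-stable/acid-precipitable (DNA) fraction. Expressed as percent of control; repeated twice.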

CCRF-CEM [2] = test: Percent control of protein synthesis in CEM cells; format: functional, Homo sapiens; procedure, shortened: as §1
CCRF-CEM [3] = test: Percent control of RNA synthesis in CEM cells; format: functional, Homo sapiens; procedure, shortened: as §1
[4] = target: T1, DNA polymerase alpha catalytic subunit; test: Ability to inhibit the incorporation of dATP into DNA by DNA polymerase alpha
Procedure, shortened: (§2)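 DNA polymerase α purified 52-fold from CEM cells (specific activity 120 nmol/mg/hr). 50 μL reactions: 50 mM Tris pH 8.0, 1 mg/mL BSA, 10 mM MgCl2, 1 mM DTT, 100 μg/mL activated DNA, 100 μM each dTTP and dCTP, 10 μM [3H]dGTP, dATP 0–100 μM. 1 h at 37 °C; TCA/ethanol-washed glass-fiber filters counted. Ki from slopes of Lineweaver–Burk lines vs inhibitor, three inhibitor concentrations.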

[5] = substrate: Nc1ncnc2c1ncn2[C@H]1C[C@H](O)[C@@H](COP(=O)(O)OP(=O)(O)OP(=O)(O)O)O1; test: Km value with DNA polymerase alpha; format: functional; procedure, shortened: as §2

Row | Molecule | Control (CCRF-CEM [1]) [%] | Control (CCRF-CEM [2]) [%] | Control (CCRF-CEM [3]) [%] | Ki [4] [µM] | Km [5] [µM]
1 | CC(C)(C)C(=O)OCOP(=O)(OCOC(=O)C(C)(C)C)OC[C@H]1O[C@@H](n2nnc3c(N)ncnc32)C[C@H]1O.OC[C@H]1O[C@@H](n2cnc3c2NC=NC[C@H]3O)C[C@@H]1O | 11 | 98 | 3 |  | 
2 | CC(C)(C)C(=O)OCOP(=O)(OCOC(=O)C(C)(C)C)OC[C@H]1O[C@@H](n2c(Br)nc3c(N)ncnc32)C[C@@H]1O | 53 | 94 | 14 |  | 
3 | CC(C)(C)C(=O)OCOP(=O)(OCOC(=O)C(C)(C)C)OC[C@H]1O[C@@H](n2nnc3c(N)ncnc32)C[C@H]1O | 11 | 95 | 3 | 156 | 
4 | B1 |  |  |  |  | 4
